Experimental findings from ChEMBL document CHEMBL1156012, “Structure-activity relationship and improved hydrolytic stability of pyrazole derivatives that are allosteric inhibitors of West Nile Virus NS2B-NS3 proteinase” (Bioorg Med Chem Lett, 2009) are described below.

Usually IC50 stands for the concentration that gives 50% inhibition. A high value points to weaker potency.

For series [1], the target named is Genome polyprotein (West Nile virus, UniProt P06935). As to the kind of experiment: Inhibition of WNV NS2B-NS3 protease by fluorescence assay. An outline of the steps:
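Recombinant WNV NS2B-NS3 proteinase (10 nM, active-site titrated against aprotinin) preincubated 60 min at 18 °C with increasing inhibitor concentrations in 10 mM Tris-HCl pH 8.0, 20% glycerol, 0.005% Brij 35. Pyr-RTKR-AMC substrate at 25 μM; initial velocities read continuously at ex 360/em 465 nm. Triplicates; IC50 derived.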

Series [2] in a line: Aqueous stability assessed as half life at pH 8.0 buffer. The class given is physicochemical. An outline of the steps:
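Compound held in pH 8 buffer; remaining amount followed over time by LC/MS to give half-life.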

Sequence of Genome polyprotein (P06935 1371-1501 limits assumed): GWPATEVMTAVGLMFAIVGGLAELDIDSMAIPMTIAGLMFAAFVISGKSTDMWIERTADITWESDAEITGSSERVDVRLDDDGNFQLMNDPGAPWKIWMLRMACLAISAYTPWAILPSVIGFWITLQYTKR
Sequence of Genome polyprotein (P06935 1502-2120 limits assumed): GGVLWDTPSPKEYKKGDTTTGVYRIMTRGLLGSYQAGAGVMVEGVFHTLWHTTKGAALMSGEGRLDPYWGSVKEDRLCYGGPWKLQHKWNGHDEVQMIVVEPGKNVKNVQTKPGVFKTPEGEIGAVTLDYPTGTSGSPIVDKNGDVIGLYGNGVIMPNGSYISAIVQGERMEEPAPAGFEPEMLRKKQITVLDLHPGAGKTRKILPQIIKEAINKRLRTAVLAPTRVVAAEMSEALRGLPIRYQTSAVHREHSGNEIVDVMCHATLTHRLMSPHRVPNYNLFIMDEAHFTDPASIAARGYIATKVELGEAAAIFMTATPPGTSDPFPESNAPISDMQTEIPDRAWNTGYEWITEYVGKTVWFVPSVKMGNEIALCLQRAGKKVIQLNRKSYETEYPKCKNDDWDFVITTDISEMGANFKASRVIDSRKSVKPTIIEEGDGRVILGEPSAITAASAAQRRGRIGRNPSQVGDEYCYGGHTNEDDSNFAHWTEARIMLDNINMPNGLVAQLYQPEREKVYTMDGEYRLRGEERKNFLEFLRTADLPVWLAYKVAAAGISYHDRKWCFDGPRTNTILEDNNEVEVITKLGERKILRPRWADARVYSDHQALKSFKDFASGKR

The molecule `COc1ccc(S(=O)(=O)n2nc(OC(=O)c3ccccc3[N+](=O)[O-])cc2N)cc1` gave a half-maximal inhibitory concentration (IC50) in series [1] of over 100 µM.

With `COc1ccc(S(=O)(=O)n2nc(OC(=O)c3c(F)cccc3F)cc2N)cc1`, the IC50 in series [1] was 0.31 µM. Further, the t1/2 in series [2] was found to be 1.5 h.

In series [1], `COc1ccc(Cn2nc(C)cc2OC(=O)c2ccccc2)cc1` registered a concentration for half-maximal inhibition (IC50) of 4.03 µM. For the same molecule, in series [2], the t1/2 stood at 15 h.

In turn, `COc1ccc(S(=O)(=O)n2nc(OC(=O)c3cccc(C(F)(F)F)c3F)cc2N)cc1` registered a half-maximal inhibitory concentration (IC50) in series [1] of 45.5 µM.

Take `Cc1cc(OC(=O)c2c(F)cccc2F)n(Cc2ccccc2)n1`: the midpoint of inhibition in series [1], the IC50, lay at 8.04 µM.

As for `COc1ccc(S(=O)(=O)n2nc(OC(=O)c3c(F)ccc(C)c3F)cc2N)cc1`, it took 4.28 µM to reach half-maximal inhibition in series [1] (IC50). The t1/2 in series [2] is 2.5 h.

Consider `COc1ccc(S(=O)(=O)n2nc(OC(=O)c3c(F)c(F)c(C)c(F)c3F)cc2N)cc1`, for which the half-inhibitory concentration (IC50) in series [1] is 10.7 µM.

In the case of `COc1ccc(S(=O)(=O)n2nc(OC(=O)c3sccc3C)cc2N)cc1`, the concentration for half-maximal inhibition (IC50) in series [1] amounted to 5 µM.

Take `Cc1cc(NC(=O)c2ccccc2)n(-c2ccccc2)n1`: inhibition in series [1] was half-maximal at 16 µM (IC50). The t1/2 in series [2] was over 96 h.

In the case of `COc1ccc(Cn2nc(C)cc2CC(O)c2ccccc2)cc1` (stereo not given), the IC50 in series [1] was over 100 µM.

With `COc1ccc(S(=O)(=O)n2nc(OC(=O)c3c(F)cc(F)cc3F)cc2N)cc1`, the IC50 in series [1] is 1.83 µM. The t1/2 in series [2] was 4.25 h.

On to `COc1ccc(Cn2nc(C)cc2/C=C/c2c(F)cccc2F)cc1`, for which, in series [1], the IC50 was found to be 13.8 µM. Further, in series [2], the t1/2 was found to be 13 h.

Molecule `COc1ccc(S(=O)(=O)n2nc(OC(=O)c3ccc(F)cc3F)cc2N)cc1` returned an IC50 in series [1] of 1.96 µM. Moreover, the t1/2 in series [2] worked out at 7.5 h.

With `COc1ccc(S(=O)(=O)n2nc(OC(=O)c3ccc(F)c(F)c3F)cc2N)cc1`, in series [1], 11.9 µM corresponded to half-maximal inhibition (IC50).

Turning to `COc1ccc(Cn2nc(C)cc2OC(=O)c2c(F)cccc2F)cc1`, the IC50 in series [1] was 8.71 µM. The t1/2 in series [2] was determined as 1.5 h.

Regarding `COc1ccc(Cn2nc(C)cc2CC(O)c2c(F)cccc2F)cc1` (stereo not given), in series [1], the 50% inhibitory concentration (IC50) is over 100 µM.

For `COc1ccc(S(=O)(=O)n2nc(OC(=O)c3sccc3Cl)cc2N)cc1`, in series [1], the IC50 was 1.22 µM.

Consider `COc1ccc(S(=O)(=O)n2nc(OC(=O)c3cc(F)ccc3F)cc2N)cc1`, for which inhibition in series [1] was half-maximal at 4.9 µM (IC50).

`COc1ccc(S(=O)(=O)n2nc(OC(=O)c3ccccc3OC)cc2N)cc1` came in with an IC50 in series [1] of over 100 µM.

As for `COc1ccc(S(=O)(=O)n2nc(OC(=O)c3cc(F)c(F)cc3F)cc2N)cc1`, in series [1], it took 26.2 µM to reach half-maximal inhibition (IC50).

In series [1], `COc1ccc(Cn2nc(C)cc2CC(=O)c2ccccc2F)cc1` returned a half-inhibitory concentration (IC50) of 38.8 µM.

In series [1], `COc1ccc(S(=O)(=O)n2nc(C)cc2NC(=O)c2ccccc2)cc1` gave an IC50 of 9.2 µM. Further, the t1/2 in series [2] was found to be 1.25 h.

On to `COc1ccc(S(=O)(=O)n2nc(OC(=O)c3c(F)ccc(F)c3F)cc2N)cc1`, for which 0.97 µM corresponded to half-maximal inhibition in series [1] (IC50). Moreover, the t1/2 in series [2] worked out at 1.5 h.

`COc1ccc(S(=O)(=O)n2nc(OC(=O)c3c(Cl)cccc3Cl)cc2N)cc1` had an IC50 in series [1] of over 100 µM. In series [2], the t1/2 was determined as 5 h.

As to `COc1ccc(Cn2nc(C)cc2CC(=O)c2c(F)cccc2F)cc1`, in series [1], the 50% inhibitory concentration (IC50) is 23.9 µM.

Regarding `Cc1cc(OC(=O)c2c(F)ccc(C)c2F)n(Cc2ccccc2)n1`, the IC50 in series [1] stood at 9.43 µM.

In series [1], `COc1ccc(S(=O)(=O)n2nc(OC(=O)c3ccccc3C)cc2N)cc1` registered an IC50 of 3.55 µM.

On to `COc1ccc(Cn2nc(C)cc2OC(=O)c2c(F)ccc(C)c2F)cc1`, for which half-maximal inhibition in series [1] (IC50) was put at 9.26 µM.

On to `COc1ccc(Cn2nc(C)cc2CC(=O)c2ccccc2)cc1`, for which the concentration for half-maximal inhibition (IC50) in series [1] is over 100 µM.
